Measurements published in ChEMBL document CHEMBL4033800, “Further Developments of the Phenyl-Pyrrolyl Pentane Series of Nonsteroidal Vitamin D Receptor Modulators as Anticancer Agents” (J Med Chem, 2018).
pIC50: −log10 of the molar value. The source made the active and inactive calls. The rule behind the calls is not given here.

Key:
MCF7 [1] = assay: Antitumor activity against human MCF7 cells xenografted in BALB/c nude mouse assessed as reduction in tumor cell proliferation at 10 mg/kg, ip administered every other day by Ki-67 staining based microscopic analysis; format: functional, organism-based
How it was run: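 MCF7 orthotopic tumors from nude mice given 10 mg/kg i.p. were sectioned and immunostained for Ki-67. Ki-67-positive area was scored as a percentage of total nuclear area per field (n=10 fields, 400×) and normalized to the calcitriol group.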

[2] = Bioavailability in Sprague-Dawley rat at 20 mg/kg, ip measured up to 48 hrs after administration by HPLC analysis; format: ADME, organism-based; details: in vivo
How it was run: (§1)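 Male Sprague-Dawley rats (180−220 g), 4 per group, dosed at 5 mg/kg i.v., 20 mg/kg i.p. or 20 mg/kg p.o. Parameters given as mean ± SD (n = 4).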

MCF7 [3] = assay: Antiproliferative activity against human MCF7 cells after 48 hrs by MTT assay; format: functional, cell-based; details: MCF7, 48 h
MCF7 [4] = assay: Induction of apoptosis in human MCF7 cells assessed as upregulation of Bak mRNA levels at 1 uM after 24 hrs by RT-qPCR analysis; format: functional, cell-based
[5] = Half life in Sprague-Dawley rat at 20 mg/kg, ip by HPLC analysis; format: ADME, organism-based; details: in vivo; how it was run: as §1
MCF7 [6] = assay: Induction of cell cycle arrest in human MCF7 cells assessed as accumulation at G0/G1 phase at 1 uM after 24 hrs by propidium iodide-staining based flow cytometry (reference value: 56.03%); format: functional
[7] = Half life in Sprague-Dawley rat at 5 mg/kg, iv by HPLC analysis; format: ADME, organism-based; details: in vivo; how it was run: as §1
[8] = AUC in Sprague-Dawley rat at 20 mg/kg, po measured up to 48 hrs post administration by HPLC analysis; format: ADME, organism-based; parameters: time < 48 hr, dose 20 mg/kg, route oral; details: in vivo; how it was run: as §1
[9] = Drug uptake in human MCF7 cells at 1 uM after 10 mins by HPLC analysis; format: ADME, cell-based; details: mcf7, 10 min
How it was run: (§2)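 MCF7 cells were given 1 µM compound in medium with 10% FBS for 10 or 30 min. Cells and medium were extracted separately with chloroform/methanol (3:1, v/v) and analysed by HPLC. Mean ± SEM, n = 3.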

[10] = biological target: T1, Vitamin D3 receptor (Homo sapiens) (UniProt P11473); assay: Transactivation of human GAL4-fused VRD expressed in HEK293 cells co-transfected with human RXRalpha/VDRE after 24 hrs by dual luciferase reporter gene assay; format: cell-based
T1 sequence (whole entry): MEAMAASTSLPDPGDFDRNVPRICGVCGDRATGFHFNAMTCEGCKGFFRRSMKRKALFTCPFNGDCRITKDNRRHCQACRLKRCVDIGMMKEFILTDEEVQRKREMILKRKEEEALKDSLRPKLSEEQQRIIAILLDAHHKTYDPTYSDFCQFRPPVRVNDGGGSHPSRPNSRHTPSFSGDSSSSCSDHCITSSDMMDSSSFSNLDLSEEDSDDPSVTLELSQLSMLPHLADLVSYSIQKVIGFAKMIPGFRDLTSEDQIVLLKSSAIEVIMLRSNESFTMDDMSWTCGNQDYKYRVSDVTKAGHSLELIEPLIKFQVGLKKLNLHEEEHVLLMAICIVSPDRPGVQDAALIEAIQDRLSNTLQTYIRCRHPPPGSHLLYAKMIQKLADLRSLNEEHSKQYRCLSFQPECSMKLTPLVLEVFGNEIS

MCF7 [11] = assay: Induction of apoptosis in human MCF7 cells assessed as early apoptotic cells at 1 uM after 24 hrs by Annexin V-FITC/propidium iodide-staining based flow cytometry (reference value: 1.74%); format: functional
MCF7 [12] = assay: Induction of cell cycle arrest in human MCF7 cells assessed as upregulation of p27 mRNA levels at 1 uM after 24 hrs by RT-qPCR analysis; format: functional, cell-based
How it was run: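 p21 and p27 mRNA levels were measured by real-time quantitative PCR in MCF7 cells treated at 1 µM for 24 h.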

[13] = Drug uptake in human MCF7 cells at 1 uM after 30 mins by HPLC analysis; format: ADME, cell-based; details: mcf7, 0.5 h; how it was run: as §2
Caco-2 = assay: Antiproliferative activity against human Caco2 cells after 48 hrs by MTT assay; format: functional, cell-based; details: Caco-2, 48 h
HepG2 = assay: Induction of cell cycle arrest in human HepG2 cells at 1 uM after 24 hrs by propidium iodide-staining based flow cytometry; format: functional
MCF7 [14] = assay: Induction of cell cycle arrest in human MCF7 cells assessed as upregulation of p27 expression at 1 uM after 24 hrs by Western blot analysis; format: functional, cell-based
How it was run: (§3)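 p21 and p27 protein levels were measured by Western blot in MCF7 cells treated at 1 µM for 24 h.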

[15] = Clearance in Sprague-Dawley rat at 20 mg/kg, ip by HPLC analysis; format: ADME, organism-based; details: in vivo; how it was run: as §1
L02 = assay: Antiproliferative activity against human L02 cells after 48 hrs by MTT assay; format: cell-based; details: L02, 48 h
MCF7 [16] = assay: Induction of apoptosis in human MCF7 cells assessed as late apoptotic cells at 1 uM after 24 hrs by Annexin V-FITC/propidium iodide-staining based flow cytometry (reference value: 0.062%); format: functional
[17] = MRT in Sprague-Dawley rat at 5 mg/kg, iv by HPLC analysis; format: ADME, organism-based; details: in vivo; how it was run: as §1
Vitamin D3 receptor = biological target: T2, Vitamin D3 receptor (Homo sapiens, UniProt P11473); assay: Displacement of fluormone VDR red from human full length VDR after 4 hrs by fluorescence polarization assay
T2 sequence (P11473 whole entry): T1 sequence (whole entry)

Mus musculus = assay: Toxicity in BALB/c nude mouse xenografted with human MCF7 cells assessed increase in serum calcium levels at 10 mg/kg, ip administered every other day relative to control; format: organism-based; details: in vivo
How it was run: (§4)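 MCF7 cells transplanted orthotopically into the breast of athymic nude mice. Dosing at 10 mg/kg i.p. in vehicle of polyoxyethylated castor oil/ethanol/saline 1:1:18, with vehicle and saline control groups. Body weight, tumor volume and serum calcium followed.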

[18] = Clearance in Sprague-Dawley rat at 5 mg/kg, iv measured up to 48 hrs post administration by HPLC analysis; format: ADME, organism-based; details: in vivo; how it was run: as §1
MCF7 [19] = assay: Induction of cell cycle arrest in human MCF7 cells assessed as upregulation of p21 expression at 1 uM after 24 hrs by Western blot analysis; format: functional, cell-based; how it was run: as §3
[20] = AUC in Sprague-Dawley rat at 20 mg/kg, ip measured up to 48 hrs post administration by HPLC analysis; format: ADME, organism-based; parameters: time < 48 hr, dose 20 mg/kg, route intraperitoneal; details: in vivo; how it was run: as §1
MCF7 [21] = assay: Induction of apoptosis in human MCF7 cells assessed as viable cells at 1 uM after 24 hrs by Annexin V-FITC/propidium iodide-staining based flow cytometry (reference value: 98.2%); format: functional; details: MCF7, 24 h, read-out: Activity
[22] = Oral bioavailability in Sprague-Dawley rat at 20 mg/kg measured up to 48 hrs after administration by HPLC analysis; format: ADME, organism-based; details: in vivo; how it was run: as §1
MCF7 [23] = assay: Induction of cell cycle arrest in human MCF7 cells assessed as accumulation at S phase at 1 uM after 24 hrs by propidium iodide-staining based flow cytometry (reference value: 31.55%); format: functional
MCF7 [24] = assay: Antitumor activity against human MCF7 cells xenografted in BALB/c nude mouse assessed as tumor growth inhibition at 10 mg/kg, ip administered every other day; format: functional, organism-based; how it was run: as §4
[25] = Clearance in Sprague-Dawley rat at 20 mg/kg, po by HPLC analysis; format: ADME, organism-based; details: in vivo; how it was run: as §1

For `CCn1c(C(=O)NCCCN2CCOCC2)ccc1C(CC)(CC)c1ccc(OCCC(O)(CC)CC)c(C)c1`, the Activity (MCF7 [1]) was “Active”, the bioavailability [2] was 62.5% and the pIC50 (MCF7 [3]) was 6.59. The Activity (MCF7 [4]) was “Active”, the half-life [5] was 11.7 h and the Activity (MCF7 [6]) was 70.41%. For the same compound, the half-life [7] was 4.75 h, the AUC at 48 h [8] was 15300 ng·h/mL and the Drug uptake [9] was 37.9%. The Activity [10] was “Dose-dependent effect”, the Activity (MCF7 [11]) was 9.72% and the Activity (MCF7 [12]) was “Active”. The Drug uptake [13] was 38.2%, the pIC50 (Caco-2) was 5.57 and the Activity (HepG2) was “Active”. The Activity (MCF7 [14]) was “Active”, the CL/F [15] was 13 mL/min and the pIC50 (L02) was 5.54. For the same compound, the Activity (MCF7 [16]) was 2.83%, the MRT [17] was 7.55 h and the pIC50 (Vitamin D3 receptor) was 6.39. The Activity (Mus musculus) was “Non-Toxic”, the clearance [18] was 8.17 mL/min and the Activity (MCF7 [19]) was “Active”. For the same compound, the AUC at 48 h [20] was 25900 ng·h/mL, the viability at 1 µM (MCF7 [21]) was 87.3% and the bioavailability [22] was 36.8%. For the same compound, the Activity (MCF7 [23]) was 22.62%, the TGI (MCF7 [24]) was “Active” and the CL/F [25] was 21.8 mL/min.

With `CCN(CC)CCCNC(=O)c1ccc(C(CC)(CC)c2ccc(OCCC(O)(CC)CC)c(C)c2)n1CC` the Activity (MCF7 [1]) was “Active”, the bioavailability [2] was 30.2% and the pIC50 (MCF7 [3]) was 7.24. For the same compound, the Activity (MCF7 [4]) was “Active”, the half-life [5] was 6.21 h and the Activity (MCF7 [6]) was 70.15%. The half-life [7] was 2.97 h, the AUC at 48 h [8] was 21500 ng·h/mL and the Drug uptake [9] was “Active”. For the same compound, the Activity [10] was “Dose-dependent effect”, the Activity (MCF7 [11]) was 9.59% and the Activity (MCF7 [12]) was “Active”. The Drug uptake [13] was “Active”, the pIC50 (Caco-2) was 7.77 and the Activity (HepG2) was “Active”. For the same compound, the Activity (MCF7 [14]) was “Active”, the CL/F [15] was 11.3 mL/min and the pIC50 (L02) was 6.43. It also gave an Activity (MCF7 [16]) of 4.49%, an MRT [17] of 3.85 h and a pIC50 (Vitamin D3 receptor) of 6.53. For the same compound, the Activity (Mus musculus) was “Non-Toxic”, the clearance [18] was 3.5 mL/min and the Activity (MCF7 [19]) was “Active”. For the same compound, the AUC at 48 h [20] was 30500 ng·h/mL, the viability at 1 µM (MCF7 [21]) was 85.7% and the bioavailability [22] was 21.3%. The Activity (MCF7 [23]) was 25.13%, the TGI (MCF7 [24]) was “Active” and the CL/F [25] was 15.5 mL/min.
